≈ marks a conversion by molar mass, not a printed value.
Assays:
Type in all cases: functional
Moraxella catarrhalis [1] = test: Antibacterial activity against Moraxella catarrhalis clinical isolate 1 after 18 hrs by NCCLS agar dilution method; settings: clinical isolate 1, 18 h
Procedure, shortened: (§1)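 NCCLS agar dilution on Mueller-Hinton agar with 5% sheep blood added to support growth. Drug dilutions 0.12–64 µg/ml. Test agents in 80% DMSO in water, linezolid in 40% water in ethanol. Final inoculum 10^7 CFU/ml, 18 h at 35 °C. MIC read as the lowest concentration with no visible growth.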

Moraxella catarrhalis [2] = test: Antibacterial activity against Moraxella catarrhalis clinical isolate 36 after 18 hrs by NCCLS agar dilution method; settings: clinical isolate 36, 18 h; procedure, shortened: as §1
Moraxella catarrhalis [3] = test: Antibacterial activity against Moraxella catarrhalis clinical isolate 3447 after 18 hrs by NCCLS agar dilution method; settings: clinical isolate 3447, 18 h; procedure, shortened: as §1
Staphylococcus [4] = test: Antibacterial activity against methicillin-susceptible coagulase-negative Staphylococcus after 18 hrs by NCCLS agar dilution method
Procedure, shortened: (§2)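 Clinical isolates were tested by agar dilution on Mueller-Hinton agar with drug dilutions from 0.12 to 64 µg/ml. Test compounds were dissolved in 80% DMSO in water. Final inoculum was 10^7 CFU/ml, incubated at 35 °C for 18 h. MIC was the lowest concentration inhibiting visible growth.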

Staphylococcus aureus [5] = test: Antibacterial activity against methicillin-resistant Staphylococcus aureus after 18 hrs by NCCLS agar dilution method; procedure, shortened: as §2
Moraxella catarrhalis [6] = test: Antibacterial activity against Moraxella catarrhalis clinical isolate 2824 after 18 hrs by NCCLS agar dilution method; settings: clinical isolate 2824, 18 h; procedure, shortened: as §1
Staphylococcus aureus [7] = test: Antibacterial activity against Staphylococcus aureus ATCC 25923 after 18 hrs by […] in presence of human plasma; settings: ATCC 25923, Plasma
Procedure, shortened: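 To gauge plasma protein binding and/or plasma instability, MIC was determined in Mueller-Hinton broth containing 50% human plasma. Linezolid served as a reference agent. Ratio compares this MIC with the MIC obtained without plasma.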

Staphylococcus [8] = test: Antibacterial activity against methicillin-resistant coagulase-negative Staphylococcus after 18 hrs by NCCLS agar dilution method; procedure, shortened: as §2
Moraxella catarrhalis [9] = test: Antibacterial activity against Moraxella catarrhalis clinical isolate 112 after 18 hrs by NCCLS agar dilution method; settings: clinical isolate 112, 18 h; procedure, shortened: as §1
Escherichia coli = test: Antibacterial activity against Escherichia coli ATCC 25922 after 18 hrs by NCCLS agar dilution method; settings: ATCC 25922, 18 h
Procedure, shortened: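 Agar dilution per NCCLS on Mueller-Hinton agar, drug dilutions 0.12–64 µg/ml. Linezolid dissolved in 40% water in ethanol, vancomycin in water, test agents in 80% DMSO in water. Inoculum 10^7 CFU/ml (final), incubated 35 °C for 18 h. MIC is the lowest concentration preventing visible growth.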

Staphylococcus aureus [10] = test: Antibacterial activity against methicillin-susceptible Staphylococcus aureus after 18 hrs by NCCLS agar dilution method; procedure, shortened: as §2
Streptococcus pneumoniae = test: Antibacterial activity against penicillin-resistant Streptococcus pneumoniae after 18 hrs by NCCLS agar dilution method
Procedure, shortened: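 Agar dilution was run on Mueller-Hinton agar supplemented with 5% sheep blood, with drug dilutions from 0.12 to 64 µg/ml. Test compounds were dissolved in 80% DMSO in water. Final inoculum was 10^7 CFU/ml, incubated at 35 °C for 18 h. MIC was the lowest concentration preventing visible growth.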

Moraxella catarrhalis [11] = test: Antibacterial activity against Moraxella catarrhalis clinical isolate 138 after 18 hrs by NCCLS agar dilution method; settings: clinical isolate 138, 18 h; procedure, shortened: as §1
Moraxella catarrhalis [12] = test: Antibacterial activity against Moraxella catarrhalis clinical isolate 125 after 18 hrs by NCCLS agar dilution method; settings: clinical isolate 125, 18 h; procedure, shortened: as §1
Staphylococcus aureus [13] = test: Antibacterial activity against Staphylococcus aureus ATCC 25923 after 18 hrs by NCCLS agar dilution method; settings: ATCC 25923, 18 h
Procedure, shortened: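 Plain Mueller-Hinton agar, agar dilution per NCCLS, concentrations 0.12–64 µg/ml. Test agents in 80% DMSO in water, linezolid in 40% water in ethanol, vancomycin in water. Final inoculum 10^7 CFU/ml, 35 °C for 18 h. MIC = lowest concentration inhibiting visible growth.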

Enterococcus [14] = test: Antibacterial activity against vancomycin-resistant Enterococcus after 18 hrs by NCCLS agar dilution method; procedure, shortened: as §2
Enterococcus [15] = test: Antibacterial activity against vancomycin-susceptible Enterococcus after 18 hrs by NCCLS agar dilution method; procedure, shortened: as §2
Moraxella catarrhalis [16] = test: Antibacterial activity against Moraxella catarrhalis ATCC 8176 after 18 hrs by NCCLS agar dilution method; settings: ATCC 8176, 18 h; procedure, shortened: as §1
Haemophilus influenzae = test: Antibacterial activity against Haemophilus influenzae ATCC 49247 after 18 hrs by NCCLS agar dilution method; settings: ATCC 49247, 18 h; procedure, shortened: as §1
Moraxella catarrhalis [17] = test: Antibacterial activity against Moraxella catarrhalis clinical isolate 255 after 18 hrs by NCCLS agar dilution method; settings: clinical isolate 255, 18 h; procedure, shortened: as §1

O=C(NCC(=O)N1CCN(c2ccc(N3C[C@H](Cn4ccnn4)OC3=O)cc2F)CC1)c1cccnc1
MIC (Moraxella catarrhalis [1]): 8 mg/L (≈ 15.7 µM) | MIC (Moraxella catarrhalis [2]): 8 mg/L (≈ 15.7 µM) | MIC (Moraxella catarrhalis [3]): 8 mg/L (≈ 15.7 µM) | MIC (Staphylococcus [4]): 1 mg/L (≈ 1.97 µM) | MIC (Staphylococcus aureus [5]): 1 mg/L (≈ 1.97 µM) | MIC (Moraxella catarrhalis [6]): 8 mg/L (≈ 15.7 µM) | MIC (Staphylococcus aureus [7]): 8 mg/L | MIC (Staphylococcus [8]): 1 mg/L (≈ 1.97 µM) | MIC (Moraxella catarrhalis [9]): 8 mg/L (≈ 15.7 µM) | MIC (Escherichia coli): > 64 mg/L | MIC (Staphylococcus aureus [10]): 1 mg/L (≈ 1.97 µM) | MIC (Streptococcus pneumoniae): 0.25 mg/L (≈ 0.492 µM) | MIC (Moraxella catarrhalis [11]): 8 mg/L (≈ 15.7 µM) | MIC (Moraxella catarrhalis [12]): 8 mg/L (≈ 15.7 µM) | MIC (Staphylococcus aureus [13]): 2 mg/L (≈ 3.93 µM) | MIC (Enterococcus [14]): 2 mg/L (≈ 3.93 µM) | MIC (Enterococcus [15]): 2 mg/L (≈ 3.93 µM) | MIC (Moraxella catarrhalis [16]): 8 mg/L (≈ 15.7 µM) | MIC (Haemophilus influenzae): 8 mg/L (≈ 15.7 µM) | MIC (Moraxella catarrhalis [17]): 8 mg/L (≈ 15.7 µM)

Cc1cn(C[C@H]2CN(c3ccc(N4CCN(C(=O)CNC(=O)c5cccnc5)CC4)c(F)c3)C(=O)O2)nn1
MIC (Moraxella catarrhalis [1]): > 4 mg/L | MIC (Moraxella catarrhalis [2]): > 4 mg/L | MIC (Moraxella catarrhalis [3]): 8 mg/L (≈ 15.3 µM) | MIC (Staphylococcus [4]): 1 mg/L (≈ 1.91 µM) | MIC (Staphylococcus aureus [5]): 1 mg/L (≈ 1.91 µM) | MIC (Moraxella catarrhalis [6]): 8 mg/L (≈ 15.3 µM) | MIC (Staphylococcus aureus [7]): 4 mg/L | MIC (Staphylococcus [8]): 1 mg/L (≈ 1.91 µM) | MIC (Moraxella catarrhalis [9]): 4 mg/L (≈ 7.65 µM) | MIC (Escherichia coli): > 64 mg/L | MIC (Staphylococcus aureus [10]): 1 mg/L (≈ 1.91 µM) | MIC (Streptococcus pneumoniae): 0.25 mg/L (≈ 0.478 µM) | MIC (Moraxella catarrhalis [11]): 4 mg/L (≈ 7.65 µM) | MIC (Moraxella catarrhalis [12]): 4 mg/L (≈ 7.65 µM) | MIC (Staphylococcus aureus [13]): 2 mg/L (≈ 3.83 µM) | MIC (Enterococcus [14]): 1 mg/L (≈ 1.91 µM) | MIC (Enterococcus [15]): 1 mg/L (≈ 1.91 µM) | MIC (Moraxella catarrhalis [16]): 8 mg/L (≈ 15.3 µM) | MIC (Haemophilus influenzae): 8 mg/L (≈ 15.3 µM) | MIC (Moraxella catarrhalis [17]): 4 mg/L (≈ 7.65 µM)

O=C(NCC(=O)N1CCN(c2ccc(N3C[C@H](Cn4ccnn4)OC3=O)cc2F)CC1)c1cccs1
MIC (Moraxella catarrhalis [1]): 8 mg/L (≈ 15.6 µM) | MIC (Moraxella catarrhalis [2]): 8 mg/L (≈ 15.6 µM) | MIC (Moraxella catarrhalis [3]): 8 mg/L (≈ 15.6 µM) | MIC (Staphylococcus [4]): 0.5 mg/L (≈ 0.974 µM) | MIC (Staphylococcus aureus [5]): 0.5 mg/L (≈ 0.974 µM) | MIC (Moraxella catarrhalis [6]): 8 mg/L (≈ 15.6 µM) | MIC (Staphylococcus aureus [7]): 8 mg/L | MIC (Staphylococcus [8]): 0.5 mg/L (≈ 0.974 µM) | MIC (Moraxella catarrhalis [9]): 8 mg/L (≈ 15.6 µM) | MIC (Escherichia coli): > 64 mg/L | MIC (Staphylococcus aureus [10]): 0.5 mg/L (≈ 0.974 µM) | MIC (Streptococcus pneumoniae): 0.5 mg/L (≈ 0.974 µM) | MIC (Moraxella catarrhalis [11]): 8 mg/L (≈ 15.6 µM) | MIC (Moraxella catarrhalis [12]): 8 mg/L (≈ 15.6 µM) | MIC (Staphylococcus aureus [13]): 1 mg/L (≈ 1.95 µM) | MIC (Enterococcus [14]): 1 mg/L (≈ 1.95 µM) | MIC (Enterococcus [15]): 1 mg/L (≈ 1.95 µM) | MIC (Moraxella catarrhalis [16]): 8 mg/L (≈ 15.6 µM) | MIC (Haemophilus influenzae): 16 mg/L (≈ 31.2 µM) | MIC (Moraxella catarrhalis [17]): 8 mg/L (≈ 15.6 µM)
